Source: ChEMBL document CHEMBL1138446, “The design, synthesis, and antiviral activity of monofluoro and difluoro analogues of 4'-azidocytidine against hepatitis C virus replication: the discovery of 4'-azido-2'-deoxy-2'-fluorocytidine and 4'-azido-2'-dideoxy-2',2'-difluorocytidine” (J Med Chem, 2009)
pEC50, pIC50: −log10 of the molar value.

Tests used:
Hepatitis C virus = assay: Antiviral activity against HCV 1b infected in human 2209-23 cells by replicon assay; type: functional, organism-based, Hepacivirus hominis
[1] = Cytotoxicity against human 2209-23 cells assessed as cell viability by WST-1 assay; type: cell-based
In short: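 Viability of the same 2209-23 replicon cells was measured by the WST-1 assay. Values are reported as CC50.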

[2] = Antiproliferative activity against human 2209-23 cells assessed as [3H]thymidine incorporation by scintillation proximity assay; type: cell-based
In short: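 Proliferation of the GT-1b stable replicon line 2209-23 was measured as tritiated thymidine incorporation into cellular DNA by scintillation proximity assay. Values are reported as IC50.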

[3] = Inhibition of HCV NS5B polymerase-mediated RNA synthesis; parameters: species or system Hepacivirus hominis

Row | SMILES | pEC50 (Hepatitis C virus) | CC50 [1] [µM] | pIC50 [2] | pEC50 [3]
1 | [N-]=[N+]=N[C@]1(CO)O[C@@H](n2ccc(N)nc2=O)[C@H](O)[C@H]1F | < 4.00 | > 100 |  | 
2 | [N-]=[N+]=N[C@]1(CO)O[C@@H](n2ccc(N)nc2=O)C(F)(F)[C@@H]1O | 7.18 | > 100 |  | 
3 | [N-]=[N+]=N[C@]1(CO)O[C@@H](n2ccc(N)nc2=O)[C@H](O)[C@@H]1F | < 4.00 | > 100 |  | 
4 | Nc1ccn([C@@H]2O[C@H](CO)[C@@H](O)[C@@H]2F)c(=O)n1 | 6.94 | > 100 | 6.76 | 
5 | [N-]=[N+]=N[C@]1(CO)O[C@@H](n2ccc(N)nc2=O)[C@H](O)[C@@H]1O [4'-AZIDOCYTIDINE] | 5.89 | > 2000 | < 4.00 | 5.89
6 | [N-]=[N+]=N[C@]1(CO)O[C@@H](n2ccc(N)nc2=O)[C@H](F)[C@@H]1O | 5.40 | > 100 | < 4.00 | 
7 | [N-]=[N+]=N[C@]1(CO)O[C@@H](n2ccc(N)nc2=O)[C@@H](O)[C@@H]1O | 6.77 | > 1000 | < 4.00 | 
8 | [N-]=[N+]=N[C@]1(CO)O[C@@H](n2ccc(N)nc2=O)[C@@H](F)[C@@H]1O [RO-0622] | 7.62 | > 100 | < 4.00 | 
